Active and inactive are the calls of the source. No cut-off for these calls is given here.
Columns and labels:
[1] = Oral bioavailability in dog at 5 mg/kg; format: ADME, organism-based, Canis lupus familiaris; conditions: in vivo
[2] = molecular target: CYP2D6 (Homo sapiens, UniProt P10635); assay: Inhibition of CYP2D6 (unknown origin) at 10 uM relative to control; format: ADME
[3] = Volume of distribution at steady state in dog at 1 mg/kg, iv or 5 mg/kg, po; format: ADME, organism-based, Canis lupus familiaris; conditions: in vivo, read-out: Vdss
[4] = Drug metabolism in rat microsomes assessed as drug turnover at 20 uM measured after 30 mins by LCMS analysis; format: ADME, Microsome; conditions: read-out: Drug metabolism
Summary of the method: (§1)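 High-throughput microsomal stability: compound at 20 uM incubated with mouse, rat, dog or human liver microsomes at 37 °C; percent parent remaining measured after 30 min and reported as % turnover.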

[5] = Drug metabolism in mouse microsomes assessed as drug turnover at 20 uM measured after 30 mins by LCMS analysis; format: ADME, Microsome; conditions: read-out: Drug metabolism; summary of the method: as §1
[6] = molecular target: T1, Probable G-protein coupled receptor 142 (Homo sapiens) (UniProt Q7Z601); assay: Agonist activity at human GPR142 receptor expressed in HEK293 cells assessed as accumulation of inositol phosphate at 30 uM to 1 nM incubated for 1 hr followed by IP1-d2 addition by HTRF assay relative to control; format: functional, cell-based
T1 sequence (whole entry): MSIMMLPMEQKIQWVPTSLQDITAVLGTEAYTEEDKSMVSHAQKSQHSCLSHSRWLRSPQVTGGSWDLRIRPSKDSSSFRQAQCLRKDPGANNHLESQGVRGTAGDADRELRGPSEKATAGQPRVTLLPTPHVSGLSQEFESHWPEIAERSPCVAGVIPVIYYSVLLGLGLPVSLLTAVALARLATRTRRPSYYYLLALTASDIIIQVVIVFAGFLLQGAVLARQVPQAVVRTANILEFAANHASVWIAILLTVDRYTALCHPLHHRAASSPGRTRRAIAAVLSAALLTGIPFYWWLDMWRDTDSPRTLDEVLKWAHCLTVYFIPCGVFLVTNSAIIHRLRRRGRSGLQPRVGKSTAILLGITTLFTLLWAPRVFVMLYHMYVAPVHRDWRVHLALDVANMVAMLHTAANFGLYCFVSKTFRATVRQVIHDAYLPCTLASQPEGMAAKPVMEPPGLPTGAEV
Summary of the method: (§2)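 HEK293 cells stably expressing human GPR142 (DMEM, 10% FBS, 800 ug/mL G418, 37 °C, 5% CO2), seeded 5000 cells/well and left 18 h to attach. Compounds added at 30 uM to 1 nM, 1 h incubation in HBSS (+Ca, +Mg), 0.1% BSA, 50 mM LiCl, 20 mM HEPES pH 7.2. IP-1 HTRF read-out: IP1-d2 then cryptate, 1 h at 25 °C, 665/620 nm ratio converted via IP-1 standard curve; EC50 by 4-parameter logistic fit.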

[7] = molecular target: CYP2C9 (Homo sapiens, UniProt P11712); assay: Inhibition of CYP2C9 (unknown origin) at 10 uM relative to control; format: ADME
[8] = Drug metabolism in human microsomes assessed as drug turnover at 20 uM measured after 30 mins by LCMS analysis; format: ADME, Microsome; conditions: read-out: Drug metabolism; summary of the method: as §1
[9] = Clearance in dog at 1 mg/kg, iv or 5 mg/kg, po; format: ADME, organism-based, Canis lupus familiaris; conditions: in vivo
[10] = molecular target: T2, Probable G-protein coupled receptor 142 (Homo sapiens, UniProt Q7Z601); assay: Agonist activity at human GPR142 receptor expressed in HEK293 cells assessed as accumulation of inositol phosphate incubated for 1 hr followed by IP1-d2 addition by HTRF assay; format: functional, cell-based; summary of the method: as §2
T2 sequence (Q7Z601 whole entry): T1 sequence (whole entry)

[11] = Volume of distribution at steady state in rat at 1 mg/kg, iv or 10 mg/kg, po; format: ADME, organism-based; conditions: in vivo, read-out: Vdss
[12] = Oral bioavailability in rat at 10 mg/kg; format: ADME, organism-based; conditions: in vivo
[13] = Clearance in rat at 1 mg/kg, iv or 10 mg/kg, po; format: ADME, organism-based; conditions: in vivo
[14] = molecular target: CYP3A4 (Homo sapiens, UniProt P08684); assay: Inhibition of CYP3A4 (unknown origin) at 10 uM relative to control; format: ADME
[15] = Drug metabolism in dog microsomes assessed as drug turnover at 20 uM measured after 30 mins by LCMS analysis; format: ADME, Canis lupus familiaris, Microsome; conditions: read-out: Drug metabolism; summary of the method: as §1
[16] = tested on: Mus musculus; assay: Hypoglycemic activity in lean C57BL/6J mouse assessed as reduction in glucose level at 1 mg/kg, po administered 30 mins prior to glucose challenge measured for 60 mins by IPGTT; format: functional
Summary of the method: (§3)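 IPGTT in male C57BL/6 mice, lean or diet-induced obese; compound given orally 30 min before intraperitoneal glucose load; blood glucose followed over time. Mean ± SEM, n=5 per group, compared with vehicle (p<0.05, 0.01, 0.001).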

[17] = tested on: Mus musculus; assay: Hypoglycemic activity in diet-induced obese C57BL/6J mouse assessed as increase in plasma insulin secretion at 10 mg/kg, po administered 30 mins prior to glucose challenge measured after 15 mins by IPGTT; format: functional, organism-based; conditions: 15 mg/kg, in the assay text read “15 mg/kg” for “10 mg/kg”
Summary of the method: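 IPGTT in male diet-induced obese mice; compound given orally 30 min before intraperitoneal glucose; plasma insulin measured. Mean ± SEM, n=5 per group, versus vehicle.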

[18] = tested on: Mus musculus; assay: Hypoglycemic activity in po dosed lean C57BL/6J mouse assessed as reduction in glucose level administered 30 mins prior to glucose challenge measured for 60 mins by IPGTT; format: functional, organism-based; summary of the method: as §3
[19] = tested on: Mus musculus; assay: Hypoglycemic activity in lean C57BL/6J mouse assessed as reduction in glucose level at 0.01 mg/kg, po administered 30 mins prior to glucose challenge measured for 60 mins by IPGTT; format: functional; summary of the method: as §3
[20] = Dissociation constant, pKa of compound; format: physicochemical
[21] = tested on: Mus musculus; assay: Hypoglycemic activity in lean C57BL/6J mouse assessed as reduction in glucose level at 0.3 mg/kg, po administered 30 mins prior to glucose challenge measured for 60 mins by IPGTT; format: functional; summary of the method: as §3
[22] = tested on: Mus musculus; assay: Hypoglycemic activity in lean C57BL/6J mouse assessed as reduction in glucose level at 10 mg/kg, po administered 30 mins prior to glucose challenge measured for 60 mins by IPGTT; format: functional; summary of the method: as §3
[23] = tested on: Mus musculus; assay: Hypoglycemic activity in diet-induced obese C57BL/6J mouse assessed as increase in insulin secretion at 15 mg/kg, po co-administered with 5 mg/kg DPP-4 inhibitor, sitagliptin 30 mins prior to glucose challenge measured after 15 mins by IPGTT; format: functional, organism-based
[24] = tested on: Mus musculus; assay: Hypoglycemic activity in diet-induced obese C57BL/6J mouse assessed as reduction in glucose level at 15 mg/kg, po co-administered with 5 mg/kg DPP-4 inhibitor, sitagliptin 30 mins prior to glucose challenge measured after 120 mins by IPGTT; format: functional, organism-based; summary of the method: as §3
[25] = tested on: Mus musculus; assay: Hypoglycemic activity in lean C57BL/6J mouse assessed as reduction in glucose level at 0.03 mg/kg, po administered 30 mins prior to glucose challenge measured for 60 mins by IPGTT; format: functional; summary of the method: as §3
[26] = tested on: Mus musculus; assay: Hypoglycemic activity in diet-induced obese C57BL/6J mouse assessed as reduction in glucose level at 15 mg/kg, po administered 30 mins prior to glucose challenge measured for 120 mins by IPGTT; format: functional, organism-based; summary of the method: as §3
[27] = Fractional renal clearance in dog at 1 mg/kg, iv or 5 mg/kg, po; format: ADME, organism-based, Canis lupus familiaris; conditions: in vivo
[28] = tested on: Mus musculus; assay: Hypoglycemic activity in lean C57BL/6J mouse assessed as reduction in glucose level at 0.1 mg/kg, po administered 30 mins prior to glucose challenge measured for 60 mins by IPGTT; format: functional; summary of the method: as §3
[29] = Hypoglycemic activity in mouse pancreatic islets assessed as increase in glucose-dependent insulin secretion at 10 uM relative to control; format: functional, Pancreatic islet
Summary of the method: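 Isolated mouse pancreatic islets; glucose-dependent insulin secretion measured at 2.8 mM and 11.1 mM glucose with compound at 10 uM.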

[30] = molecular target: Cytochrome P450 3A4 (Homo sapiens, UniProt P08684); assay: Induction of CYP3A4 (unknown origin) at 10 uM; format: ADME
[31] = Permeability of compound; format: ADME; conditions: not told
[32] = molecular target: Cytochrome P450 2C9 (Homo sapiens, UniProt P11712); assay: Induction of CYP2C9 (unknown origin) at 10 uM; format: ADME
[33] = molecular target: Cytochrome P450 2D6 (Homo sapiens, UniProt P10635); assay: Induction of CYP2D6 (unknown origin) at 10 uM; format: ADME
[34] = Toxicity in dog assessed as NOAEL administered as repeated dose for 1 month; set-up: species or system Canis lupus familiaris; conditions: in vivo
[35] = Toxicity in rat assessed as NOAEL administered as repeated dose for 1 month; conditions: in vivo
[36] = Solubility of compound at pH 2 to 7.5; format: physicochemical; conditions: buffer

CYP2C9, sequence (P11712 whole entry): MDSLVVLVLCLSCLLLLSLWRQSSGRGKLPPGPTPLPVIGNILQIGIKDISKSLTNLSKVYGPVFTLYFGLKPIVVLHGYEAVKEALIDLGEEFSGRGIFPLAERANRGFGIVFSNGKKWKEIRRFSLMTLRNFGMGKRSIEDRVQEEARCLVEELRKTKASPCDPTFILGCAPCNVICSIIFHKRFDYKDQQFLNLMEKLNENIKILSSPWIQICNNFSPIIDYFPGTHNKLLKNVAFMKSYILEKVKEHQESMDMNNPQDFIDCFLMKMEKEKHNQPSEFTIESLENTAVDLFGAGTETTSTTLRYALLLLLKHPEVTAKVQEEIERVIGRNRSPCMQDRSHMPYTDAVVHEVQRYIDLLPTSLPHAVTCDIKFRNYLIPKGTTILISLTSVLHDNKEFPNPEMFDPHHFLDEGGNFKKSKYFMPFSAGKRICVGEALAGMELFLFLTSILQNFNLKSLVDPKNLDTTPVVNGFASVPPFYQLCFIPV
CYP2D6, sequence (P10635 whole entry): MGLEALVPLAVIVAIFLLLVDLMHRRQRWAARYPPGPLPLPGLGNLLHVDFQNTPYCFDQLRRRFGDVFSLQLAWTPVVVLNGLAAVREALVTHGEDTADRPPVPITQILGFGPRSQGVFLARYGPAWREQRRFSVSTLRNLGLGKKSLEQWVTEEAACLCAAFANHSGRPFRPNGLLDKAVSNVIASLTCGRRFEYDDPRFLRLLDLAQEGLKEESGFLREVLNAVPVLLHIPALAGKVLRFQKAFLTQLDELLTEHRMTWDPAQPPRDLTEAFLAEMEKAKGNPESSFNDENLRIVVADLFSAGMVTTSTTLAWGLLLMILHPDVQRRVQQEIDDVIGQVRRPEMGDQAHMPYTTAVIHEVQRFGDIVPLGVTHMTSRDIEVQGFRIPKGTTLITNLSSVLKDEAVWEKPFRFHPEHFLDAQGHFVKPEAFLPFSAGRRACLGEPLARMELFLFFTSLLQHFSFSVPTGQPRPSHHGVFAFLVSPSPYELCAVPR
CYP3A4, sequence (P08684 whole entry): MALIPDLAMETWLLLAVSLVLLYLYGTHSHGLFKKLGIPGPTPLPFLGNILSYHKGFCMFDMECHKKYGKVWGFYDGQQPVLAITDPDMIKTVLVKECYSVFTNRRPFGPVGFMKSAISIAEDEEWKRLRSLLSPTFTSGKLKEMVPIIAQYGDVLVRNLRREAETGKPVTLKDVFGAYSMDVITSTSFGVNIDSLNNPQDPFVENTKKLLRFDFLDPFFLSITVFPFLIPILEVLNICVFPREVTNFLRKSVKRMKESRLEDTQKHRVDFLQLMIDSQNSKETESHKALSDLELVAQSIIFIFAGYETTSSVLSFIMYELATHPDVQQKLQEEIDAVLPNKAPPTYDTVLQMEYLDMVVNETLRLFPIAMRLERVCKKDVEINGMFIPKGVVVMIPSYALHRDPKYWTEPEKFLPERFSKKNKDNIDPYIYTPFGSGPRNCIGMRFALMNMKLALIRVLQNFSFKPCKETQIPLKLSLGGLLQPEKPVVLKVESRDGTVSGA
Cytochrome P450 2C9, sequence (P11712 whole entry): as the sequence (P11712 whole entry) above
Cytochrome P450 2D6, sequence (P10635 whole entry): as the sequence (P10635 whole entry) above
Cytochrome P450 3A4, sequence (P08684 whole entry): as the sequence (P08684 whole entry) above

SMILES | bioavailability [1] [%] | inhibition at 10 µM [2] [%] | Vd [3] [L/kg] | metabolised at 0.5 h, 20 µM [4] [%] | metabolised at 0.5 h, 20 µM [5] [%] | Emax [6] [%] | inhibition at 10 µM [7] [%] | metabolised at 0.5 h, 20 µM [8] [%] | clearance [9] [mL/min/kg] | EC50 [10] [nM] | Vd [11] [L/kg] | bioavailability [12] [%] | clearance [13] [mL/min/kg] | inhibition at 10 µM [14] [%] | metabolised at 0.5 h, 20 µM [15] [%] | pKa [20] | CL [27] [%] | other results
Cc1ncn(C)c1-c1nnc([C@H]2CCC[C@@H](N(C)C(=O)c3cccc(Cl)c3)C2)[nH]1 | 86 | 0 | 0.9 | 55 | 39 | 111 | 0 | 26 | 8.8 | 14 | 1 | 29 | 40.1 | 3.3 | 33 | – | – | –
Cc1ncn(C)c1NC(=O)[C@H]1CCC[C@@H](N(C)C(=O)c2cccc(C(F)(F)F)c2)C1 | 66 | 0 | 1.2 | 41 | 89 | 104 | 14 | 32 | 17.6 | 30 | 1.3 | 28 | 49.6 | 6.1 | 28 | 6.9 | 20 | inhibition in vivo at 1 mg/kg [16]: 34%; Activity [17]: Active; Activity [18]: Dose-dependent effect; inhibition in vivo at 0.01 mg/kg [19]: 9%; inhibition in vivo at 0.3 mg/kg [21]: 27%; inhibition in vivo at 10 mg/kg [22]: 47%; Activity [23]: Active; Activity [24]: Active; inhibition in vivo at 0.03 mg/kg [25]: 11%; Activity [26]: Active; inhibition in vivo at 0.1 mg/kg [28]: 12%; fold change (FC) [29]: 1.4
Cc1ncn(C)c1-c1nnc([C@@H]2C[C@H](N(C)C(=O)c3cccc(C(F)(F)F)c3)CCO2)[nH]1 | 78 | 16 | 1.3 | 14 | 22 | – | 11 | 14 | 8.4 | 43 | 1.1 | 63 | 22.1 | 22 | 13 | 5.9 | < 5 | Activity [30]: Not Active; Papp [31]: 13.5 ×10⁻⁶ cm/s; Activity [32]: Not Active; Activity [33]: Not Active; NOAEL at 1 month [34]: 180 mg/kg; NOAEL at 1 month [35]: 200 mg/kg; solubility [36]: > 2000 µg/mL
